Data from ChEMBL document CHEMBL2424539, “Identification, synthesis and evaluation of substituted benzofurazans as inhibitors of CREB-mediated gene transcription” (Bioorg Med Chem Lett, 2013).

Experiments:
[1] = Inhibition of Herpesvirus VP16-CREB (unknown origin)-mediated gene transcription in HEK293T cells by luciferase reporter gene assay; format: cell-based; settings: HEK-293T
Procedure, shortened: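 HEK 293T cells cotransfected with VP16-CREB plus CRE-RLuc, treated with graded compound concentrations without forskolin stimulation, then lysed and RLuc activity read and normalized to protein (RLU/μg protein). IC50 in μM, mean ± SD of at least two independent experiments run in triplicate; top concentration 50 or 100 μM.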

[2] = Inhibition of CREB (unknown origin)-mediated gene transcription in HEK293T cells preincubated for 30 mins followed by forskolin addition measured after 5 hrs by luciferase reporter gene assay; format: cell-based; settings: Homo sapiens, HEK-293T
Procedure, shortened: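 HEK 293T cells transfected with CRE-RLuc (RLuc driven by three tandem CRE copies), treated with graded compound concentrations for 30 min, then stimulated with forskolin (10 μM) for another 5 h. Cells lysed and RLuc activity read, normalized to protein (RLU/μg protein). Stocks in DMSO (one in DMF). IC50 in μM, mean ± SD of at least two independent experiments run in triplicate; top concentration 50 or 100 μM.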

[3] = (§1) Inhibition of CREB-KID/CBP-KIX domain interaction (unknown origin) after 20 hrs by luciferase reporter gene assay; parameters: species or system Homo sapiens
Procedure, shortened: (§2)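 Split Renilla luciferase complementation assay: RLucC-KIX and KID-RLucN fusions mixed with graded compound concentrations at 4 °C for 20 h, then residual RLuc activity measured. Stocks in DMSO (one in DMF). IC50 in μM, mean ± SD of at least two independent experiments run in duplicate; top concentration 50 or 100 μM.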

[4] = test system: HEK-293T; assay: Selectivity ratio of IC50 for CREB (unknown origin)-mediated gene transcription in HEK293T cells to IC50 for CREB-KID/CBP-KIX domain interaction (unknown origin); format: cell-based; settings: Homo sapiens
[5] = test system: HEK-293T; assay: Selectivity ratio of IC50 for Herpesvirus VP16-CREB (unknown origin)-mediated gene transcription in HEK293T cells to IC50 for CREB (unknown origin)-mediated gene transcription in HEK293T cells; format: cell-based
[6] = species on record: Homo sapiens; assay: as §1; procedure, shortened: as §2

Structure (SMILES)	IC50 [1] [µM]	IC50 [2] [µM]	IC50 [3] [µM]	inhibition [6]	Ratio IC50 [4]	Ratio IC50 [5]
O=[N+]([O-])c1cc(NCc2cccc3nonc23)ccc1Cl		> 50	> 50			
O=[N+]([O-])c1ccc(Sc2ccccn2)c2nonc12	13.2	9.42	0.41			
O=[N+]([O-])c1ccc(CNc2ccc(Cl)cc2)c2nonc12		> 50	13.1			

The next lines start with results.

IC50 [1] [µM]	IC50 [2] [µM]	IC50 [3] [µM]	inhibition [6]	Structure (SMILES)	Ratio IC50 [4]	Ratio IC50 [5]
> 50	50	50		Nc1ccc(Nc2ccc(Cl)cc2)c2nonc12		
> 100	13.7	7.14		O=[N+]([O-])c1ccc(Nc2ccc(Cl)cc2)c2nonc12	2	
	> 50	0.17		O=C(Nc1ccc(Cl)cc1)c1ccc([N+](=O)[O-])c2nonc12		
6.14	2.09	0.36	Dose-dependent effect	O=[N+]([O-])c1ccc(Sc2cccc[n+]2[O-])c2nonc12		3
